Test results from ChEMBL document CHEMBL1123076, “Synthesis and biological evaluation of 9-[5'-(2-oxo-1,3,2-oxazaphosphorinan-2-yl)-beta-D-arabinosyl]ade nine and 9-[5'-(2-oxo-1,3,2-dioxaphosphorinan-2-yl)-beta-D-arabinosyl]ade nine: potential neutral precursors of 9-[beta-D-arabinofuranosyl]adenine 5'-monophosphate” (1985).

How the values were obtained:
Format in all cases: functional
Mus musculus [1] = test: Antitumor activity was evaluated as percent increase in life span in BDF1 mice (six mice per group) implanted intraperitoneally with P-388 leukemia cells (10e6 )at a dose of 100 mg/Kg,; details: P388, ip
Procedure, shortened: (§1)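 Male BDF1 mice (average weight 23 g) implanted ip with 10^6 P-388 cells on day 0. Treatment in sterile 0.9% saline given ip daily for 9 days starting 24 h after implantation; saline-only controls. Animals observed up to 60 days. Median survival of treated (T) vs controls (C) expressed as %ILS = (T/C − 1) × 100; significance at P < 0.05.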

Mus musculus [2] = test: Antitumor activity was evaluated as percent increase in life span in BDF1 mice (six mice per group) implanted intraperitoneally with P-388 leukemia cells (10e6 )at a dose of 300 mg/Kg,; details: P388, ip; procedure, shortened: as §1
Mus musculus [3] = test: Antitumor activity was evaluated as percent increase in life span in BDF1 mice (six mice per group) implanted intraperitoneally with P-388 leukemia cells (10e6 )at a dose of 500 mg/Kg,; details: P388, ip; procedure, shortened: as §1
Mus musculus [4] = test: Antitumor activity was evaluated as median survival time in BDF1 mice (six mice per group) implanted intraperitoneally with P-388 leukemia cells (10e6 )at a dose of 300 mg/Kg,
Procedure, shortened: (§2)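 Male BDF1 mice (average weight 23 g) inoculated ip with 10^6 P-388 leukemia cells on day 0; leukemia maintained by weekly ip passage in female DBA/2 mice. Compound in sterile 0.9% saline given ip once daily for 9 consecutive days starting 24 h after implantation; controls received saline alone. Animals observed for 60 days or until death; median survival time recorded.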

Mus musculus [5] = test: Antitumor activity was evaluated as median survival time in BDF1 mice (six mice per group) implanted intraperitoneally with P-388 leukemia cells (10e6 )at a dose of 500 mg/Kg,; procedure, shortened: as §2
Mus musculus [6] = test: Antitumor activity was evaluated as median survival time in BDF1 mice (six mice per group) implanted intraperitoneally with P-388 leukemia cells (10e6 )at a dose of 100 mg/Kg,; procedure, shortened: as §2
Mus musculus [7] = test: Antitumor activity was evaluated as percent increase in life span in BDF1 mice (six mice per group) implanted intraperitoneally with P-388 leukemia cells (10e6 )at a dose of 600 mg/Kg,; details: P388, ip; procedure, shortened: as §1
Mus musculus [8] = test: Antitumor activity was evaluated as median survival time in BDF1 mice (six mice per group) implanted intraperitoneally with P-388 leukemia cells (10e6 )at a dose of 600 mg/Kg,; procedure, shortened: as §2

| Compound | ILS at 100 mg/kg (Mus musculus [1]) [%] | ILS at 300 mg/kg (Mus musculus [2]) [%] | ILS at 500 mg/kg (Mus musculus [3]) [%] | MST (Mus musculus [4]) [days] | MST (Mus musculus [5]) [days] | MST (Mus musculus [6]) [days] | ILS at 600 mg/kg (Mus musculus [7]) [%] | MST (Mus musculus [8]) [days] |
| --- | --- | --- | --- | --- | --- | --- | --- | --- |
| Nc1ncnc2c1ncn2C1O[C@H](COP2(=O)NCCCO2)[C@@H](O)[C@@H]1O (stereo not given in full) | 33 | 33 | -11 | 12 | 8 | 12 | – | – |
| Nc1ncnc2c1ncn2C1O[C@H](COP2(=O)OCCCO2)[C@@H](O)[C@@H]1O (stereo not given in full) | 0 | – | – | – | – | 9 | – | – |
| Nc1ncnc2c1ncn2[C@@H]1O[C@H](CO)[C@@H](O)[C@H]1O [ADENOSINE] | – | – | – | – | – | – | 33 | 12 |
